Experimental data: PMC6648849 (ACS Omega, 2019)

Assays:
HepG2 cells [1] = experiment: cellular uptake by CLSM in HepG2 cells; format: cell-based, human; settings: 10 μM, 6 h, 37 °C, 5% CO2; CLSM fluorescence imaging
Summary of the method: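 HepG2 cells seeded on glass-bottom dishes at 2.0 × 10^4 cells/well, grown ~24 h, then transduced with BacMam tubulin–GFP for 24 h at 37 °C, 5% CO2. Incubated with 10 μM test compound in medium, PBS-washed, and nuclei stained with 5 μg/mL Hoechst 33342 for 10 min. Confocal imaging: compound ex 550/em 574 nm, GFP ex 489/em 510 nm.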

MTs [2] = experiment: depolymerization/polymerization of MTs in living HepG2 cells; format: cell-based, human; settings: 10 μM colchicine coincubated with 10 μM TP–TMR, 6 h, 37 °C
Summary of the method: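 HepG2 cells expressing BacMam-delivered tubulin–GFP were coincubated with 10 μM test compound and 10 μM colchicine for 6 h at 37 °C under 5% CO2. Nuclei stained with Hoechst 33342 after a PBS wash. Compound and tubulin–GFP signals imaged by confocal microscopy to assess colocalization of compound fluorescence with microtubule fibres.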

HepG2 cells [3] = experiment: cell viability assay; format: cell-based, human; settings: 0–20 μM, 37 °C, 5% CO2, WST (Cell Counting Kit-8), absorbance at 450 nm
Summary of the method: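 HepG2 cells plated at 1.0 × 10^4 cells/well and grown 24 h at 37 °C, 5% CO2. Medium replaced with 0–20 μM test compound for 24 or 72 h. Then fresh medium plus Cell Counting Kit-8 (WST) reagent, 4 h incubation, and absorbance read at 450 nm. Viability (%) is relative to untreated control cells set as 100%.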

[4] = cited from earlier work
MTs [5] = settings: cited from earlier work

## 5(6)-carboxytetramethylrhodamine [TMR–COOH]
HepG2 cells [1]
  cellular uptake into HepG2 cells: not observed

## COc1cc2c(c(OC)c1OC)-c1ccc(OC)c(=O)cc1[C@@H](NC(C)=O)CC2 [colchicine]
MTs [2]
  effect on polymerization of MTs in HepG2 cells: polymerization of MTs was inhibited
HepG2 cells [3]
  cytotoxicity against HepG2 cells, 24 h: clear cytotoxicity in a concentration-dependent manner

## CC(=O)O[C@H]1C(=O)[C@@]2(C)[C@H]([C@H](OC(=O)c3ccccc3)[C@]3(O)C[C@H](OC(=O)[C@H](O)[C@@H](NC(=O)c4ccccc4)c4ccccc4)C(C)=C1C3(C)C)[C@]1(OC(C)=O)CO[C@@H]1C[C@@H]2O [taxol]
HepG2 cells [3]
  cytotoxicity against HepG2 cells, 24 h: clear cytotoxicity in a concentration-dependent manner

## CGGGKKHVPGGGSVQIVYKPVDL [TP]
[4]
  water solubility: high water solubility at millimolar concentrations
MTs [5]
  effect of binding on polymerization/depolymerization of MTs in vitro: does not inhibit
